Experiments:
site IIIQo = details: cited from earlier work
site IQ = details: without affecting energy metabolism; cited from earlier work
[1] = cited from earlier work
[2] = target: site IIIQo of mitochondrial complex III (Rattus norvegicus, UniProt P00159+P20788); assay: Endpoint H2O2 production assays; type: biochemical; details: dose-response in two ΔΨm and six H2O2 endpoint assays
In short: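 Freshly isolated rat skeletal-muscle mitochondria, H2O2 read by Amplex UltraRed/HRP fluorescence. Site conditions: IIIQo, 0.5 or 5 mM succinate + 4 μM rotenone + 2.5 μM antimycin A; IQ, 5 mM succinate; IIF, 0.1 mM succinate + rotenone, antimycin A, 2 μM myxothiazol. Other assays: IF/matrix DH, glycerol phosphate (mGPDH), and two ΔΨm assays. 30-min endpoints normalised to DMSO and inhibitor controls, as % change.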

[3] = Mitochondrial respiration; type: biochemical, rat
In short: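 Seahorse XF24 with 0.5–6 μg rat muscle mitochondrial protein per well, in MAS buffer with 0.3% BSA. Substrate: 5 mM succinate + 4 μM rotenone. State 2 measured with and without compound, then 5 mM ADP (state 3), then 1 μg/ml oligomycin (state 4o). Each compound tested at least three times per substrate.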

HIF-1α = assay: Hypoxia-induced HIF-1α accumulation; type: cell-based, human; details: HEK-293 cells, 3.5 h hypoxia; 2 μM
In short: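 HEK-293 cells, 15,000/well, grown 48 h. Medium then swapped for medium pre-equilibrated overnight at 1% or atmospheric O2. Compounds, 100 μM CoCl2 or 2 μM myxothiazol were pre-equilibrated 1 h in that medium and added at the switch. 3.5 h at 1% O2. Cells rinsed in ice-cold PBS, lysed in Laemmli buffer, frozen −80°C. n = 3 biological replicates; one-way ANOVA.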

For `CCCCCC[C@H]1C(=O)O[C@H](C)[C@H](NC(=O)c2cccc(NC=O)c2O)C(=O)O[C@@H](C)[C@@H]1OC(=O)CC(C)C` [antimycin A], the “HIF-1α induction during hypoxia” value (site IIIQo) is listed as “increased” and the “ROS production during hypoxia” value (site IIIQo) is listed as “increased”.

For `O=[N+]([O-])c1ccc(Oc2ccc(S(=O)(=O)NC3CCCCC3)cc2)cc1` [CN-POBS], the “Electron leak to O2 at site IQ” value (site IQ) is given as “suppresses”.

In the case of `C/C1=C\C[C@]2(C)C(=O)C(O)=C([C@H](C)CO)[C@H]2C/C=C(\C)[C@@H](O)CC/C(C)=C/CC1` [Terpestacin], the “Site IIIQo ROS production and hypoxic signaling” value (site IIIQo; without altering basal respiration) is given as “inhibited”, the “Effect on mitochondrial polarization” value [1] is given as “depolarizes” and the “Selectivity for site IIIQo superoxide production” value [2] is given as “not selective”. The “Effect on mitochondrial respiration / oxidative phosphorylation” value ([3]; 10 – 30 μM, succinate plus rotenone) was “evidence of uncoupling and inhibition of oxidative phosphorylation”.

In the case of `CO/C(=C/C(N)=O)[C@H](C)[C@H](/C=C/c1csc(-c2csc([C@@H](C)/C=C/C=C/C(C)C)n2)n1)OC` [myxothiazol], the “HIF-1α induction during hypoxia” value (site IIIQo) is listed as “blocked”, the “ROS production during hypoxia” value (site IIIQo) is listed as “decreased” and the “Effect on HIF-1α stabilization” value (HIF-1α) is listed as “prevented HIF-1α stabilization”. The “Effect on mitochondrial respiration” value ([3]; 0.08 μM (5x IC50 against site IIIQo), succinate and rotenone) was “potent effect”.

From paper PMC4618194 (Nature chemical biology, 2015)
